Target: T1, Adrenergic receptor alpha-1 (Rattus norvegicus, UniProt P15823+P23944+P43140)
T1 sequence (P15823 whole entry): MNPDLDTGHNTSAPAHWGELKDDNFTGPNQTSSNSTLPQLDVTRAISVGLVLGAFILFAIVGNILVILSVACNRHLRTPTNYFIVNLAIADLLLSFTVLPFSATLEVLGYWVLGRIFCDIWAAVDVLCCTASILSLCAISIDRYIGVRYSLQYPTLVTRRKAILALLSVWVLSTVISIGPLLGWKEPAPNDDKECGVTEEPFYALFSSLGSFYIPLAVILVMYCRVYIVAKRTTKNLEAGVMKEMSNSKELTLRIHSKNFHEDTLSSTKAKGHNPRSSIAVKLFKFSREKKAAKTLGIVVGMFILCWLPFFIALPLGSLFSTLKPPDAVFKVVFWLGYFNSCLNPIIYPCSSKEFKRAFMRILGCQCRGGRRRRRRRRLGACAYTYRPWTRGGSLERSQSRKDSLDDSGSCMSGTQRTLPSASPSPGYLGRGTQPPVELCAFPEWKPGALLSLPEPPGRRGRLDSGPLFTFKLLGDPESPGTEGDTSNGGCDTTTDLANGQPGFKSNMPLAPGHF
T1 sequence (P23944 whole entry): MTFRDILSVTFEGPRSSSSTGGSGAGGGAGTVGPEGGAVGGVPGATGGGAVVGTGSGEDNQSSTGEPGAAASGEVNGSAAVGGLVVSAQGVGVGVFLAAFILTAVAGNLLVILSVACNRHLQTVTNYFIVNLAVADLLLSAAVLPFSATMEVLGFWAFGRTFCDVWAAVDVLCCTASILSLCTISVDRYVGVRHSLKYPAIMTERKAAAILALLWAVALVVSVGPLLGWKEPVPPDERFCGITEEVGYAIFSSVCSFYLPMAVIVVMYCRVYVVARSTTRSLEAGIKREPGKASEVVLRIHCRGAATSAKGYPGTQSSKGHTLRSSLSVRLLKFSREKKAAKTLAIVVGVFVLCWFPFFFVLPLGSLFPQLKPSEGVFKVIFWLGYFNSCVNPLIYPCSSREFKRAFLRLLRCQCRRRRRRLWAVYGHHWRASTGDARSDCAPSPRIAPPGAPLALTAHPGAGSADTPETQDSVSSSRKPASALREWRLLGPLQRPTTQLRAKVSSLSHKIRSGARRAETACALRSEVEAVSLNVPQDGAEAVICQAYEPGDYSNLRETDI
T1 sequence (P43140 whole entry): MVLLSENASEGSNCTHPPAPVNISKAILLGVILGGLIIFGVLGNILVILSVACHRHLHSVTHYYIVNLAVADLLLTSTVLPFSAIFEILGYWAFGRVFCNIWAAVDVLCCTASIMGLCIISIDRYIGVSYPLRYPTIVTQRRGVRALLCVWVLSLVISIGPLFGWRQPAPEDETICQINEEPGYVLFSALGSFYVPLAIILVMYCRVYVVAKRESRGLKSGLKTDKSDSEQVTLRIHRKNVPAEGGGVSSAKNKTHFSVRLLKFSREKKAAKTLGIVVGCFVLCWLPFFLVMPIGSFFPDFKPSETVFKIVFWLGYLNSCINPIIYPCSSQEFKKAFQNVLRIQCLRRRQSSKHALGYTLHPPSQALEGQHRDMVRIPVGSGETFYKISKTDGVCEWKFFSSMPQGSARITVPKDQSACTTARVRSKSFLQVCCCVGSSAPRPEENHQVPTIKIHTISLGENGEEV
Conditions: not given

SMILES	IC50 [nM]
O=C1NCN(c2ccccc2)C12CCN(CCCN(c1ccc(F)cc1)c1ccc(F)cc1)CC2	> 1000

Test system: not listed separately
Assay: The compound was (after peroral administration) tested for inhibition of sidman avoidance in squirrel monkeys
Type: functional
Conditions: po
Summary of the method: (§1)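 Mature male Long-Evans rats or squirrel monkeys trained on a modified Sidman avoidance lever schedule with 0.5-s shock; 6-h sessions, given orally. Response expressed as % inhibition of nondrug avoidance responding, each animal its own control. At least three doses, four animals each, sessions at least 1 week apart; ED50 by nonlinear regression.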

SMILES	ED50 [mg/kg]
O=C1NCN(c2ccccc2)C12CCN(CCCN(c1ccc(F)cc1)c1ccc(F)cc1)CC2	1.7

Test system: not listed separately
Assay: Minimal effective dose required for signs of EPS in cebus monkeys
Type: functional
Conditions: read-out: MED

SMILES	minimal effective dose [mg/kg]
CN1CCN(C2=Nc3cc(Cl)ccc3Nc3ccccc32)CC1 [CLOZAPINE]	> 30
O=C(CCCN1CCC(O)(c2ccc(Cl)cc2)CC1)c1ccc(F)cc1 [HALOPERIDOL]	0.3

Organism: Rattus norvegicus
Assay: The compound was tested for its ability to induced catalepsy in rats
Type: functional
Conditions: not given
Summary of the method: (§2)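 Fasted male Long-Evans hooded rats, 180–220 g, used once; oral intubation, suspended in 0.2% methylcellulose if insoluble. At least three doses, eight rats per dose. Forepaws placed on a horizontal rod 11.5 cm high, read every 30 min for 1 h then hourly to 6 h, 24 h if needed. Partial scores summed; ED50 by nonlinear regression.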

SMILES	ED50 [mg/kg]
CN1CCN(C2=Nc3cc(Cl)ccc3Nc3ccccc32)CC1 [CLOZAPINE]	133
O=C(CCCN1CCC(O)(c2ccc(Cl)cc2)CC1)c1ccc(F)cc1 [HALOPERIDOL]	0.47

Test system: Rattus norvegicus
Assay: The compound was tested (after peroral administration) for its ability to induce catalepsy in rats
Type: functional
Conditions: po
Summary of the method: as §2

SMILES	ED50 [mg/kg]
CN1CN(c2ccccc2)C2(CCN(CCCN(c3ccc(F)cc3)c3ccc(F)cc3)CC2)C1=O	33
O=C1NCN(c2ccccc2)C12CCN(CCCN(c1ccc(F)cc1)c1ccc(F)cc1)CC2	81
CN(C)CCCN1CN(c2ccccc2)C2(CCN(CCCN(c3ccc(F)cc3)c3ccc(F)cc3)CC2)C1=O	200
C=CCN1CN(c2ccccc2)C2(CCN(CCCN(c3ccc(F)cc3)c3ccc(F)cc3)CC2)C1=O	22
O=C1NCN(c2ccc(F)cc2)C12CCN(CCCN(c1ccc(F)cc1)c1ccc(F)cc1)CC2	4.5
O=C1N(CC2CC2)CN(c2ccccc2)C12CCN(CCCN(c1ccc(F)cc1)c1ccc(F)cc1)CC2	200
O=C1N(CO)CN(c2ccccc2)C12CCN(CCCN(c1ccc(F)cc1)c1ccc(F)cc1)CC2	11
O=C1NCN(c2cccc(F)c2)C12CCN(CCCN(c1ccc(F)cc1)c1ccc(F)cc1)CC2	4.1
CC(=O)OCN1CN(c2ccccc2)C2(CCN(CCCN(c3ccc(F)cc3)c3ccc(F)cc3)CC2)C1=O	17
O=C(CCCN1CCC(O)(c2ccc(Cl)cc2)CC1)c1ccc(F)cc1 [HALOPERIDOL]	0.1

Test system: Mus musculus
Assay: Antipsychotic activity using locomotor activity (LMA)-inverted screen test in mice (i.p. admin.)
Type: functional
Conditions: ip, read-out: MED
Summary of the method: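 Unfasted male Swiss-Webster mice, 20–30 g, nine per dose; ip 1 h before testing in 0.2% methocel, 10 mL/kg; 10, 30, 100 mg/kg, three replicates. Inverted-screen falloff over 60 s, then photocell locomotion for 60 min versus vehicle. MED = lowest dose giving >60% locomotor inhibition with <60% falloff.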

SMILES	minimal effective dose [mg/kg]
CN1CN(c2ccccc2)C2(CCN(CCCN(c3ccc(F)cc3)c3ccc(F)cc3)CC2)C1=O	≤ 10
O=C1NCN(c2ccccc2)C12CCN(CCCN(c1ccc(F)cc1)c1ccc(F)cc1)CC2	5
C=CCN1CN(c2ccccc2)C2(CCN(CCCN(c3ccc(F)cc3)c3ccc(F)cc3)CC2)C1=O	≤ 10
O=C1NCN(c2ccc(F)cc2)C12CCN(CCCN(c1ccc(F)cc1)c1ccc(F)cc1)CC2	≤ 10
O=C1N(CC2CC2)CN(c2ccccc2)C12CCN(CCCN(c1ccc(F)cc1)c1ccc(F)cc1)CC2	30
O=C1N(CO)CN(c2ccccc2)C12CCN(CCCN(c1ccc(F)cc1)c1ccc(F)cc1)CC2	< 10
O=C1NCN(c2cccc(F)c2)C12CCN(CCCN(c1ccc(F)cc1)c1ccc(F)cc1)CC2	30
CC(=O)OCN1CN(c2ccccc2)C2(CCN(CCCN(c3ccc(F)cc3)c3ccc(F)cc3)CC2)C1=O	< 10
CN1CCN(C2=Nc3cc(Cl)ccc3Nc3ccccc32)CC1 [CLOZAPINE]	10
O=C(CCCN1CCC(O)(c2ccc(Cl)cc2)CC1)c1ccc(F)cc1 [HALOPERIDOL]	0.3

Test system: not listed separately
Assay: Minimal effective dose (after peroral administration) required for signs of EPS in cebus monkeys
Type: functional
Conditions: po; read-out: MED

SMILES	minimal effective dose [mg/kg]
O=C1NCN(c2ccccc2)C12CCN(CCCN(c1ccc(F)cc1)c1ccc(F)cc1)CC2	2.5

Organism: Rattus norvegicus
Assay: Activity against the suppression of high base line self stimulation with electrodes in the medial forebrain of the posterior hypothalamus of male hooded rats (Peroral admin.)
Type: functional
Conditions: po
Summary of the method: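 Male hooded rats with electrodes in the medial forebrain bundle of the posterior hypothalamus; rapid high base-line self-stimulation rates served as base lines. Oral dosing, behaviour recorded continuously on cumulative recorders. Active if base-line rate was reduced by 50% for 1.5 h or more. Four rats per dose; ED50 by computer analysis (linear regression from doses bracketing the ED50).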

SMILES	ED50 [mg/kg]
CN1CN(c2ccccc2)C2(CCN(CCCN(c3ccc(F)cc3)c3ccc(F)cc3)CC2)C1=O	2.84
CN(C)CCCN1CN(c2ccccc2)C2(CCN(CCCN(c3ccc(F)cc3)c3ccc(F)cc3)CC2)C1=O	16
C=CCN1CN(c2ccccc2)C2(CCN(CCCN(c3ccc(F)cc3)c3ccc(F)cc3)CC2)C1=O	1.06
O=C1NCN(c2ccc(F)cc2)C12CCN(CCCN(c1ccc(F)cc1)c1ccc(F)cc1)CC2	0.55
O=C1N(CC2CC2)CN(c2ccccc2)C12CCN(CCCN(c1ccc(F)cc1)c1ccc(F)cc1)CC2	8.39
O=C1N(CO)CN(c2ccccc2)C12CCN(CCCN(c1ccc(F)cc1)c1ccc(F)cc1)CC2	0.89
O=C1NCN(c2cccc(F)c2)C12CCN(CCCN(c1ccc(F)cc1)c1ccc(F)cc1)CC2	0.78
CC(=O)OCN1CN(c2ccccc2)C2(CCN(CCCN(c3ccc(F)cc3)c3ccc(F)cc3)CC2)C1=O	1.03
O=C(CCCN1CCC(O)(c2ccc(Cl)cc2)CC1)c1ccc(F)cc1 [HALOPERIDOL]	0.14

Organism: Rattus norvegicus
Assay: The compound was tested for inhibition of sidman avoidance in rat
Type: functional
Conditions: not given
Summary of the method: as §1

SMILES	ED50 [mg/kg]
CN1CCN(C2=Nc3cc(Cl)ccc3Nc3ccccc32)CC1 [CLOZAPINE]	14.4
O=C(CCCN1CCC(O)(c2ccc(Cl)cc2)CC1)c1ccc(F)cc1 [HALOPERIDOL]	0.3

Test system: not listed separately
Assay: The compound was tested for inhibition of sidman avoidance in squirrel monkeys
Type: functional
Conditions: not given
Summary of the method: as §1

SMILES	ED50 [mg/kg]
CN1CCN(C2=Nc3cc(Cl)ccc3Nc3ccccc32)CC1 [CLOZAPINE]	4.1
O=C(CCCN1CCC(O)(c2ccc(Cl)cc2)CC1)c1ccc(F)cc1 [HALOPERIDOL]	0.26

Test system: Rattus norvegicus
Assay: The compound was tested (after peroral administration) for inhibition of sidman avoidance in rat
Type: functional
Conditions: po
Summary of the method: as §1

SMILES	ED50 [mg/kg]
O=C1NCN(c2ccccc2)C12CCN(CCCN(c1ccc(F)cc1)c1ccc(F)cc1)CC2	2.8

Target: Muscarinic acetylcholine receptor
Assay: The compound was tested for inhibition of [3H]QNB binding to Muscarinic acetylcholine receptor
Type: protein assay
Conditions: not given

SMILES	IC50 [nM]
O=C1NCN(c2ccccc2)C12CCN(CCCN(c1ccc(F)cc1)c1ccc(F)cc1)CC2	> 100

Test system: not listed separately
Assay: The compound was tested (after peroral administration) for its ability to induced catalepsy in squirrel monkeys
Type: functional
Conditions: po
Summary of the method: (§3)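 Adult squirrel monkeys, 600–1000 g, fasted overnight, oral dosing with at least 1 week between dosings. Observed hourly for at least 6 h and at 24 h. Four animals per dose, at least three doses; ED50 by nonlinear regression for quantal data.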

SMILES	ED50 [mg/kg]
O=C1NCN(c2ccccc2)C12CCN(CCCN(c1ccc(F)cc1)c1ccc(F)cc1)CC2	30

Test system: not listed separately
Assay: The compound was tested for its ability to induced catalepsy in squirrel monkeys
Type: functional
Conditions: not given
Summary of the method: as §3

SMILES	ED50 [mg/kg]
CN1CCN(C2=Nc3cc(Cl)ccc3Nc3ccccc32)CC1 [CLOZAPINE]	> 50
O=C(CCCN1CCC(O)(c2ccc(Cl)cc2)CC1)c1ccc(F)cc1 [HALOPERIDOL]	2

Source: ChEMBL document CHEMBL1123131, “Examination of a series of 8-[3-[bis(4-fluorophenyl)amino]propyl]-1-aryl-1,3,8- triazaspiro[4.5]decan-4-ones as potential antipsychotic agents” (J Med Chem, 1985)
